Experimental data: ChEMBL document CHEMBL3352335, “Eurifoloids A-R, structurally diverse diterpenoids from Euphorbia neriifolia” (J Nat Prod, 2014)
The source made the active and inactive calls. The rule behind the calls is not given here.

Key:
[1] = Inhibition of XBP1 mRNA splicing (unknown origin) expressed in mouse B16-F10-XBP1-DBD-luc cells incubated for 8 hrs by luciferase reporter gene assay; assay type: cell-based
[2] = biological target: Nuclear factor NF-kappa-B complex (Homo sapiens) (UniProt Q00653+P19838+Q04206); assay: Inhibition of TNFalpha-stimulated NF-kappaB signaling (unknown origin) expressed in HEK293 cells by luciferase reporter gene assay; assay type: cell-based
Sequence of Nuclear factor NF-kappa-B complex (Homo sapiens) (P19838 whole entry, looked up): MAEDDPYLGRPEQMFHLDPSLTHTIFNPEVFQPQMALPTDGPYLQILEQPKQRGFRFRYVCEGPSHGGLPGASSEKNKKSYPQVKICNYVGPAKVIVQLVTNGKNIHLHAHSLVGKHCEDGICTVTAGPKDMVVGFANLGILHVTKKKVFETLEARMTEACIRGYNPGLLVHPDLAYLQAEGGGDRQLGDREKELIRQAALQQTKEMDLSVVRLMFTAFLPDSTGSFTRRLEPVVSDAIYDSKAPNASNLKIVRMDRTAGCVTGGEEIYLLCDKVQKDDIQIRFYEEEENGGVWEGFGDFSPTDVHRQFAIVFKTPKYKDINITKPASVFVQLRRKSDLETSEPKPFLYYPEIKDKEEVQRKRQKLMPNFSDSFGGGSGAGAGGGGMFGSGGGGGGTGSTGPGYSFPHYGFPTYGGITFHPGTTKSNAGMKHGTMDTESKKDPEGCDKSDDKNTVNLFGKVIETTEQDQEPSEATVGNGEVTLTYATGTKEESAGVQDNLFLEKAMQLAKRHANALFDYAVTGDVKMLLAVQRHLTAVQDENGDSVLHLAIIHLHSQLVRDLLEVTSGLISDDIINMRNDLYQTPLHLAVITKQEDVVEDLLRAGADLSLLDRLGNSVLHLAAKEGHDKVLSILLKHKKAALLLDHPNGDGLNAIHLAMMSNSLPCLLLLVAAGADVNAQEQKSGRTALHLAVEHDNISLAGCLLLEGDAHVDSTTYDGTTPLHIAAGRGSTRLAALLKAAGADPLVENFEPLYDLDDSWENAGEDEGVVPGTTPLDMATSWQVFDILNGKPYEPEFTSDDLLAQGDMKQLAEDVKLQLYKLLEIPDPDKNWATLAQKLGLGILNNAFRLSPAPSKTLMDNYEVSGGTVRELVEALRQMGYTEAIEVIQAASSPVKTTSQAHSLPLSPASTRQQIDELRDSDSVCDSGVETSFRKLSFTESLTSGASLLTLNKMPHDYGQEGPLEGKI
Sequence of Nuclear factor NF-kappa-B complex (Homo sapiens) (Q00653 whole entry, looked up): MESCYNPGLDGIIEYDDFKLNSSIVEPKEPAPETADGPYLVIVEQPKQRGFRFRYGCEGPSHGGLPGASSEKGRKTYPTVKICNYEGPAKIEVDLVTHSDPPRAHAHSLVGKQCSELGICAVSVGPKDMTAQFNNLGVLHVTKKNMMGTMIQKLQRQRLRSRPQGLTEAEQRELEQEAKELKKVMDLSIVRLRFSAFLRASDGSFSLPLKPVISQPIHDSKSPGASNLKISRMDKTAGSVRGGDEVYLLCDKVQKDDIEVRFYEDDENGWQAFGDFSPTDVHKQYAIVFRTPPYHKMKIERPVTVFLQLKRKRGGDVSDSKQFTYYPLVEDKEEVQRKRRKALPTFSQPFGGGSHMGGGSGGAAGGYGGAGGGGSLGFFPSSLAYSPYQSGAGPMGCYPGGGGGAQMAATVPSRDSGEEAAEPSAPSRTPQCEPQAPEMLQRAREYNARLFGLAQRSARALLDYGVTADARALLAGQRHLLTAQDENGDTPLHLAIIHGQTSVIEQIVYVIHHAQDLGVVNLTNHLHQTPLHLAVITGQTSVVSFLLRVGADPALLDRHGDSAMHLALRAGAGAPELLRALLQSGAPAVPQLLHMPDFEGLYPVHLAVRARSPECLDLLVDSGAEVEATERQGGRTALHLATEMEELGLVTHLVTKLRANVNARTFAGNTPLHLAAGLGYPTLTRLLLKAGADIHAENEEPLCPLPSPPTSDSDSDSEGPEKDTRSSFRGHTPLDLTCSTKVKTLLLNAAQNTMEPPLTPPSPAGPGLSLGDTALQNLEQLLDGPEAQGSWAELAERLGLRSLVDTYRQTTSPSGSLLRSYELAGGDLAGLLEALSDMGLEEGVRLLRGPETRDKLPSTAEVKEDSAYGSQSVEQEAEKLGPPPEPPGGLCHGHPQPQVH
Sequence of Nuclear factor NF-kappa-B complex (Homo sapiens) (Q04206 whole entry, looked up): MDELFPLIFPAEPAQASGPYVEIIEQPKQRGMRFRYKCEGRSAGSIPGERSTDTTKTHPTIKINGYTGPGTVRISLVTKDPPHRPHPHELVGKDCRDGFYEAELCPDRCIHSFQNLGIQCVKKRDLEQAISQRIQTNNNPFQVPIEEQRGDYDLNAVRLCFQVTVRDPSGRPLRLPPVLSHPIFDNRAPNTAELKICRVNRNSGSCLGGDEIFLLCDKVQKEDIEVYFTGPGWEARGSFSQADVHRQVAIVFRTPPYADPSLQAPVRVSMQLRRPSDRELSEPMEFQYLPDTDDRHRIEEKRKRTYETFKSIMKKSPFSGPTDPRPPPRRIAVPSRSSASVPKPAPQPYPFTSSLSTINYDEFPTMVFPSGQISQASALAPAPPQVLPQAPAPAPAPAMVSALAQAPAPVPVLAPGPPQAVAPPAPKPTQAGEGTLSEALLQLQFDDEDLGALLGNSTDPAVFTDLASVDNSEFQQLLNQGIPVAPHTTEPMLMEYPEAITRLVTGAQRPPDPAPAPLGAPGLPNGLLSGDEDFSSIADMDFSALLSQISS

[3] = biological target: T1, Tyrosine-protein phosphatase non-receptor type 1 (Homo sapiens) (UniProt P18031); assay: Inhibition of PTP1B (unknown origin)
T1 sequence (whole entry): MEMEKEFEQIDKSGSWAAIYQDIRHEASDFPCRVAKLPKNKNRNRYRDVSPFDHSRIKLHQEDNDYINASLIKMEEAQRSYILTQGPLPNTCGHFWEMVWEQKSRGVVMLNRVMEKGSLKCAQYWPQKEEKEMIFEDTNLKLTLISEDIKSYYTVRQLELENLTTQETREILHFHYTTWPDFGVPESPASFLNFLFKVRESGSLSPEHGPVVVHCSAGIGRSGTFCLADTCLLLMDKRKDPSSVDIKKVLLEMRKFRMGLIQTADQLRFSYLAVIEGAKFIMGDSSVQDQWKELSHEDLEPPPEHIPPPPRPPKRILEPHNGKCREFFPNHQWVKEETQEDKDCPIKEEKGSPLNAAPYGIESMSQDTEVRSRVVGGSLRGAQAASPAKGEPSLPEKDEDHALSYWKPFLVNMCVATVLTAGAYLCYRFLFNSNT

[4] = test system: Human immunodeficiency virus 1; assay: Antiviral activity against HIV-1 NL 4-3 infected in MT4 cells assessed as inhibition of virus-induced cytopathic effect; assay type: functional, organism-based; conditions: Human immunodeficiency virus 1, NL 4-3, MT4
How it was run: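 HIV-1 NL4-3-infected MT-4 cultures; run per a prior method with minor changes. The read-out is protection of cells from virus-induced cytopathic effect. EC50 is the concentration giving 50% protection, derived by curve fitting.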

[5] = Selectivity index, ratio of CC50 for human MT4 cells to EC50 for HIV-1 NL 4-3 infected in MT4 cells; assay type: toxicity, cell-based; conditions: read-out: Ratio CC50/EC50

C=C[C@@]1(C)C=C2CC[C@@H]3C(C)(C)[C@H](OC(C)=O)CC[C@@]3(C)[C@@H]2C[C@@H]1O
inhibition [1]: inactive
inhibition [2]: inactive
inhibition [3]: inactive

C=C1C[C@@]23CC[C@@H]4C(C)(C)C(=O)CC[C@@]4(C)[C@@H]2C[C@@H]1[C@@H](O)[C@H]3O
inhibition [1]: inactive
inhibition [2]: inactive
inhibition [3]: inactive

C[C@@]12CCC(=O)[C@@](C)(CO)[C@H]1CC[C@@]13CC[C@@H](C[C@H]12)[C@](O)(CO)C3
inhibition [1]: inactive
inhibition [2]: inactive
inhibition [3]: inactive

CC1=C2[C@H]3O[C@]34CC[C@@H]3C(C)(C)CC[C@H](O)[C@@]3(C)[C@@H]4C[C@H]2OC1=O
EC50 [4]: 7.4 µM
selectivity ratio [5]: 10.3

C=C[C@@]1(C)C=C2CC[C@H]3[C@@](C)(CC[C@@H](OC(C)=O)[C@]3(C)C(=O)O)[C@@H]2C[C@@H]1O
inhibition [1]: inactive
inhibition [2]: inactive
inhibition [3]: inactive

C=C1C[C@@]23CC[C@@H]4C(C)(C)C(=O)CC[C@@]4(C)[C@@H]2C[C@@H]1C[C@H]3O
inhibition [1]: inactive
inhibition [2]: inactive
inhibition [3]: inactive

CC(=O)O[C@H]1C2=C(C[C@H]3OC(=O)C(C)=C13)[C@@]1(C)[C@H](CC2)C(C)(C)CC[C@@H]1O
EC50 [4]: 3.58 µM
selectivity ratio [5]: 8.6

C=C[C@@]1(C)C=C2CC[C@@H]3[C@@](C)(C=O)[C@H](OC(C)=O)CC[C@@]3(C)[C@@H]2C[C@@H]1O
inhibition [1]: inactive
inhibition [2]: inactive
inhibition [3]: inactive

CC1(C)C(=O)CC[C@]2(C)[C@@H]1CC[C@@]13CC[C@@H](C[C@H]12)C(=O)C3
inhibition [1]: inactive
inhibition [2]: inactive
inhibition [3]: inactive
